BindingDB's records for doi:10.1016/j.bmcl.2005.09.030 (Institut Henri Beaufour, 2005)
pIC50: −log10 of the molar value.

molecular target: T1, M-phase inducer phosphatase 3 (Homo sapiens, UniProt P30307); assay: Inhibitory activity against recombinant CDC25C
T1 sequence (P30307 whole entry): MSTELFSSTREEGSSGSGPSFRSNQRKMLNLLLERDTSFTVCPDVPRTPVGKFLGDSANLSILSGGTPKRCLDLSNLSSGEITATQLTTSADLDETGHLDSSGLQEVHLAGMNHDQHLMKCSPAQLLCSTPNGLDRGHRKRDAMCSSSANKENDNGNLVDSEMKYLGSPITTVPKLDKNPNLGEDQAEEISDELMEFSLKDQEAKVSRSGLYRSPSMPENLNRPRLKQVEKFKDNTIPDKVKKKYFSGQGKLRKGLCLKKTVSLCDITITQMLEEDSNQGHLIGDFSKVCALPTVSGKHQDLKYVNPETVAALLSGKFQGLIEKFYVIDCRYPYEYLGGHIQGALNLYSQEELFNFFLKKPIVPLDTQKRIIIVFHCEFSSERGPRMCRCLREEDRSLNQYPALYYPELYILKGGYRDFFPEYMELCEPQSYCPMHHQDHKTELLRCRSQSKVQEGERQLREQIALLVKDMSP
Procedure, shortened: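 Recombinant maltose binding protein (MBP)-CDC25C fusion enzyme, with 3-O-methylfluorescein phosphate (OMFP) as substrate. IC50 given as mean ± SEM from at least two, usually three, independent experiments.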

First: CCc1nc2c(O)cc(N=CCN(C)C)c(O)c2[nH]1 [5-(2-(dimethylamino)ethylamino)-2-ethyl-1H-benzo[d]imidazole-4,7-dione]
Second: CCc1nc2c(O)cc(N=CCN(C)C)c(O)c2o1 [6-(2-(dimethylamino)ethylamino)-2-ethylbenzo[d]oxazole-4,7-dione]
The pIC50 of the first is 1.97 log units lower: 4.92 for the first, 6.89 for the second. The second is the more potent here.

Compared with `CCc1nc2c(O)c(N=CCN(C)C)cc(O)c2o1` [5-(2-(dimethylamino)ethylamino)-2-ethylbenzo[d]oxazole-4,7-dione], `CN(C)CC=Nc1cc(O)c2oc(-c3ccccc3)nc2c1O` [5-(2-(dimethylamino)ethylamino)-2-phenylbenzo[d]oxazole-4,7-dione] is 0.25 log units lower in pIC50: 6.89 for the first, 6.64 for the second.

`CN(C)CC=Nc1cc(O)c2nn(-c3ccccc3)cc2c1O` [5-(2-(dimethylamino)ethylamino)-2-phenyl-2H-indazole-4,7-dione] and `CN(C)CC=Nc1cc(O)c2cn(-c3ccccc3)nc2c1O` [6-(2-(dimethylamino)ethylamino)-2-phenyl-2H-indazole-4,7-dione] are the same in pIC50: 4.92 for the first, 4.92 for the second.

Molecule `CN(C)CC=Nc1cc(O)c2nc(-c3ccccc3)oc2c1O` [6-(2-(dimethylamino)ethylamino)-2-phenylbenzo[d]oxazole-4,7-dione] has a pIC50 of 6.64.
